Tests used:
[1] = Drug level in human urine treated with [14C]SB-649868 at 30 mg, po single dose after 0 to 72 hrs by HPLC-MSn analysis; conditions: in vivo, 0-72 h
[2] = Drug level in human feces treated with [14C]SB-649868 at 30 mg, po single dose by HPLC-MSn analysis; conditions: in vivo
[3] = Drug excretion in human urine at 30 mg, po single dose measured at 0 to 12 hrs; assay type: ADME, organism-based; set-up: dosed compound name [14C]SB-649868; conditions: in vivo
In short: (§1)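 After one oral 30 mg [14C] dose in eight healthy men, urine was collected at 0–6, 6–12 and 12–24 h, then every 24 h to 216 h. Feces were collected every 24 h to 216 h and homogenized 1:1 with water. Radioactivity was counted by LSC in triplicate aliquots. Results given as cumulative % of dose, mean (S.D.).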

Homo sapiens [4] = experiment: Tmax in human plasma assessed as total radioactivity at 30 mg, po single dose; assay type: ADME, organism-based; set-up: dosed compound name [14C]SB-649868; conditions: in vivo
In short: (§2)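 Eight healthy men given one oral capsule of [14C] drug, 30 mg (approx. 70 µCi), with 160 ml water. Blood in K-EDTA tubes from pre-dose to 96 h, chilled and spun at 4°C. Plasma read by LSC in triplicate 0.25 ml aliquots, quench-corrected and background-subtracted. Noncompartmental analysis: Cmax and tmax read from the data, t1/2 = ln2/λz, AUC by linear-up/log-down trapezoids. Geometric means.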

Homo sapiens [5] = experiment: Total drug excretion in human at 30 mg, po single dose measured at 0 to 12 hrs; assay type: ADME, organism-based; set-up: dosed compound name [14C]SB-649868; conditions: in vivo
In short: as §1

Homo sapiens [6] = experiment: Apparent half life in human plasma assessed as total radioactivity at 30 mg, po single dose; assay type: ADME, organism-based; set-up: dosed compound name [14C]SB-649868; conditions: in vivo
In short: as §2

[7] = Drug excretion in human feces at 30 mg, po single dose measured at 0 to 192 hrs; assay type: ADME, organism-based; set-up: dosed compound name [14C]SB-649868; conditions: in vivo
In short: as §1

Homo sapiens [8] = experiment: Total drug excretion in human at 30 mg, po single dose measured at 0 to 120 hrs; assay type: ADME, organism-based; set-up: dosed compound name [14C]SB-649868; conditions: in vivo
In short: as §1

[9] = Drug excretion in human urine at 30 mg, po single dose measured at 0 to 216 hrs; assay type: ADME, organism-based; set-up: dosed compound name [14C]SB-649868; conditions: in vivo
In short: as §1

[10] = Drug excretion in human urine at 30 mg, po single dose measured at 0 to 24 hrs; assay type: ADME, organism-based; set-up: dosed compound name [14C]SB-649868; conditions: in vivo
In short: as §1

Homo sapiens [11] = experiment: Total drug excretion in human at 30 mg, po single dose measured at 0 to 48 hrs; assay type: ADME, organism-based; set-up: dosed compound name [14C]SB-649868; conditions: in vivo
In short: as §1

[12] = Drug excretion in human urine at 30 mg, po single dose measured at 0 to 192 hrs; assay type: ADME, organism-based; set-up: dosed compound name [14C]SB-649868; conditions: in vivo
In short: as §1

Homo sapiens [13] = experiment: Total drug excretion in human at 30 mg, po single dose measured at 0 to 6 hrs; assay type: ADME, organism-based; set-up: dosed compound name [14C]SB-649868; conditions: in vivo
In short: (§3)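 Healthy male volunteers (n=8) given single oral 30 mg (approx. 70 µCi) [14C]-labelled dose in a capsule with 160 ml water. Urine collected pre-dose, 0–6, 6–12, 12–24 h, then 24 h intervals to 216 h; feces at 24 h intervals to 216 h, homogenized 1:1 with water. Triplicate aliquots counted by LSC with quench correction and background subtraction; cumulative excretion expressed as % of dose.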

[14] = Drug excretion in human feces at 30 mg, po single dose measured at 0 to 48 hrs; assay type: ADME, organism-based; set-up: dosed compound name [14C]SB-649868; conditions: in vivo
In short: as §1

[15] = Drug excretion in human feces at 30 mg, po single dose measured at 0 to 144 hrs; assay type: ADME, organism-based; set-up: dosed compound name [14C]SB-649868; conditions: in vivo
In short: as §1

[16] = Drug excretion in human urine at 30 mg, po single dose measured at 0 to 96 hrs; assay type: ADME, organism-based; set-up: dosed compound name [14C]SB-649868; conditions: in vivo
In short: as §1

[17] = Drug excretion in human urine at 30 mg, po single dose measured at 0 to 48 hrs; assay type: ADME, organism-based; set-up: dosed compound name [14C]SB-649868; conditions: in vivo
In short: as §1

[18] = Drug excretion in human urine at 30 mg, po single dose measured at 0 to 144 hrs; assay type: ADME, organism-based; set-up: dosed compound name [14C]SB-649868; conditions: in vivo
In short: as §1

Homo sapiens [19] = experiment: Total drug excretion in human at 30 mg, po single dose measured at 0 to 24 hrs; assay type: ADME, organism-based; set-up: dosed compound name [14C]SB-649868; conditions: in vivo
In short: as §1

Homo sapiens [20] = experiment: AUC (0 to t) in human plasma assessed as total radioactivity at 30 mg, po single dose; assay type: ADME, organism-based; set-up: dosed compound name [14C]SB-649868; conditions: in vivo
In short: as §2

[21] = Drug excretion in human urine at 30 mg, po single dose measured at 0 to 72 hrs; assay type: ADME, organism-based; set-up: dosed compound name [14C]SB-649868; conditions: in vivo
In short: as §1

Homo sapiens [22] = experiment: Total drug excretion in human at 30 mg, po single dose measured at 0 to 72 hrs; assay type: ADME, organism-based; set-up: dosed compound name [14C]SB-649868; conditions: in vivo
In short: as §3

Homo sapiens [23] = experiment: Total drug excretion in human at 30 mg, po single dose measured at 0 to 144 hrs; assay type: ADME, organism-based; set-up: dosed compound name [14C]SB-649868; conditions: in vivo
In short: as §1

Homo sapiens [24] = experiment: Total drug excretion in human at 30 mg, po single dose measured at 0 to 96 hrs; assay type: ADME, organism-based; set-up: dosed compound name [14C]SB-649868; conditions: in vivo
In short: as §3

[25] = Drug excretion in human feces at 30 mg, po single dose measured at 0 to 120 hrs; assay type: ADME, organism-based; set-up: dosed compound name [14C]SB-649868; conditions: in vivo
In short: as §1

[26] = Drug excretion in human urine at 30 mg, po single dose measured at 0 to 120 hrs; assay type: ADME, organism-based; set-up: dosed compound name [14C]SB-649868; conditions: in vivo
In short: as §1

Homo sapiens [27] = experiment: Total drug excretion in human at 30 mg, po single dose measured at 0 to 168 hrs; assay type: ADME, organism-based; set-up: dosed compound name [14C]SB-649868; conditions: in vivo
In short: as §1

Homo sapiens [28] = experiment: AUC (0 to infinity) in human plasma assessed as total radioactivity at 30 mg, po single dose; assay type: ADME, organism-based; set-up: dosed compound name [14C]SB-649868; conditions: in vivo
In short: as §2

[29] = Drug excretion in human feces at 30 mg, po single dose measured at 0 to 24 hrs; assay type: ADME, organism-based; set-up: dosed compound name [14C]SB-649868; conditions: in vivo
In short: as §1

Homo sapiens [30] = experiment: Total drug excretion in human at 30 mg, po single dose measured at 0 to 192 hrs; assay type: ADME, organism-based; set-up: dosed compound name [14C]SB-649868; conditions: in vivo
In short: as §1

[31] = Drug excretion in human feces at 30 mg, po single dose measured at 0 to 72 hrs; assay type: ADME, organism-based; set-up: dosed compound name [14C]SB-649868; conditions: in vivo
In short: as §1

[32] = Drug excretion in human feces at 30 mg, po single dose measured at 0 to 96 hrs; assay type: ADME, organism-based; set-up: dosed compound name [14C]SB-649868; conditions: in vivo
In short: as §1

[33] = Drug excretion in human feces at 30 mg, po single dose measured at 0 to 216 hrs; assay type: ADME, organism-based; set-up: dosed compound name [14C]SB-649868; conditions: in vivo
In short: as §1

Homo sapiens [34] = experiment: Total drug excretion in human at 30 mg, po single dose measured at 0 to 216 hrs; assay type: ADME, organism-based; set-up: dosed compound name [14C]SB-649868; conditions: in vivo
In short: as §1

[35] = Drug excretion in human urine at 30 mg, po single dose measured at 0 to 168 hrs; assay type: ADME, organism-based; set-up: dosed compound name [14C]SB-649868; conditions: in vivo
In short: as §1

[36] = Drug excretion in human feces at 30 mg, po single dose measured at 0 to 168 hrs; assay type: ADME, organism-based; set-up: dosed compound name [14C]SB-649868; conditions: in vivo
In short: as §1

[37] = Drug excretion in human urine at 30 mg, po single dose measured at 0 to 6 hrs; assay type: ADME, organism-based; set-up: dosed compound name [14C]SB-649868; conditions: in vivo
In short: as §1

Homo sapiens [38] = experiment: Cmax in human plasma assessed as total radioactivity at 30 mg, po single dose; assay type: ADME, organism-based; set-up: dosed compound name [14C]SB-649868; conditions: in vivo
In short: as §2

## Cc1nc(C(=O)N[C@@H](CCCC(=O)O)CNC(=O)c2cccc3occc23)c(-c2ccc(F)cc2)s1
[1]
  Compound recovery: Below quantification limit
[2]
  Compound recovery: 1.1%

## Cc1nc(C(=O)N2CCCC[C@H]2CNC(=O)c2cccc3oc(O)cc23)c(-c2ccc(F)cc2)s1
[1]
  Compound recovery: 0.6%

## Cc1nc(C(=O)N2CCCC[C@H]2Cn2ccc3c(O)cccc3c2=O)c(-c2ccc(F)cc2)s1
[1]
  Compound recovery: Below quantification limit
[2]
  Compound recovery: 0.7%

## C[14c]1nc(C(=O)N2CCCC[C@H]2CNC(=O)c2cccc3occc23)c(-c2ccc(F)cc2)s1
[3]
  Radiolabel recovery: 5.9%
Homo sapiens [4]
  Radiolabel recovery: 4 h
Homo sapiens [5]
  Radiolabel recovery: 5.9%
Homo sapiens [6]
  Radiolabel recovery: 39.3 h
[7]
  Radiolabel recovery: 78.5%
Homo sapiens [8]
  Radiolabel recovery: 87.3%
[9]
  Radiolabel recovery: 12%
[10]
  Radiolabel recovery: 8.9%
Homo sapiens [11]
  Radiolabel recovery: 47.5%
[12]
  Radiolabel recovery: 12%
Homo sapiens [13]
  Radiolabel recovery: 2.3%
[14]
  Radiolabel recovery: 36.8%
[15]
  Radiolabel recovery: 76.8%
[16]
  Radiolabel recovery: 11.6%
[17]
  Radiolabel recovery: 10.7%
[18]
  Radiolabel recovery: 11.9%
Homo sapiens [19]
  Radiolabel recovery: 10.8%
Homo sapiens [20]
  Radiolabel recovery: 31 ugequiv.hr/ml
[21]
  Radiolabel recovery: 11.3%
Homo sapiens [22]
  Radiolabel recovery: 71.3%
Homo sapiens [23]
  Radiolabel recovery: 88.7%
Homo sapiens [24]
  Radiolabel recovery: 81.2%
[25]
  Radiolabel recovery: 75.6%
[26]
  Radiolabel recovery: 11.7%
Homo sapiens [27]
  Radiolabel recovery: 89.7%
Homo sapiens [28]
  Radiolabel recovery: 37.3 ugequiv.hr/ml
[29]
  Radiolabel recovery: 1.9%
Homo sapiens [30]
  Radiolabel recovery: 90.5%
[31]
  Radiolabel recovery: 60%
[32]
  Radiolabel recovery: 69.6%
[33]
  Radiolabel recovery: 79.1%
Homo sapiens [34]
  Radiolabel recovery: 91.1%
[35]
  Radiolabel recovery: 11.9%
[36]
  Radiolabel recovery: 77.7%
[37]
  Radiolabel recovery: 2.3%
Homo sapiens [38]
  Radiolabel recovery: 1.66 ugequiv/ml

— ChEMBL document CHEMBL3525942, “Disposition and metabolism of [14C]SB-649868, an orexin 1 and 2 receptor antagonist, in humans” (Drug Metab Dispos, 2011)
